SR-BI HDL uptake: mouse SR-BI HDL lipid transfer inhibition; ldlA[mSR-BI] CHO cells, DiI-HDL uptake fluorescence, 3 h; inhibition, % at 12.5 µM; 320,000 compounds, 0.96% hits; AID 488896;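 active = mean replicate inhibition of at least 70% and a set share of replicates each scoring 70 or more; inconclusive = meets just one of the two criteria; inactive = fails both criteria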
Target sequence (Q61009 whole entry, looked up): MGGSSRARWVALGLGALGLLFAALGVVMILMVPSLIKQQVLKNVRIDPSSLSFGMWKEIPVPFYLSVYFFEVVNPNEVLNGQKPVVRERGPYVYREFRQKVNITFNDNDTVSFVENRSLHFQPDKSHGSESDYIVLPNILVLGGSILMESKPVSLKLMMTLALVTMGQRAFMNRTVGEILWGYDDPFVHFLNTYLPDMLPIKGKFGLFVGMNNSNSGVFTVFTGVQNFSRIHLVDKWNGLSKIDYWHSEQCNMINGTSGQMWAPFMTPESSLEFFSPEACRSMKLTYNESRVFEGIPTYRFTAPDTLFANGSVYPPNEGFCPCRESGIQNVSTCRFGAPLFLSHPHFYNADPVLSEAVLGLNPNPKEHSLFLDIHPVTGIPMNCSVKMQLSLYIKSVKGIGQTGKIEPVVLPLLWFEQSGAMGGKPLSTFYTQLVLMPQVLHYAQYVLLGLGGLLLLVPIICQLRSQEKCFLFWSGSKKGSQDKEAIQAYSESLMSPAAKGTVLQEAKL
SR-BI uptake up: enhances SR-BI lipid uptake from DiI-HDL; 320,000 compounds, 0.096% hits; activation, % at 12.5 µM; CHO ldlA[mSR-BI] cells, DiI-HDL uptake fluorescence, 3 h; 100 = double the neutral-control signal; AID 504775;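 active = mean replicate activation of at least 60% and every replicate at or above 60%; inconclusive = mean or all-replicate condition met, but not both; inactive = mean below 60% and not all replicates reaching 60%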
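Test system: SR-BI-overexpressing, LDLR-lacking CHO cells. Measured by: DiI fluorescence, bottom read. Medium: Ham's F12 with 0.5% BSA, HEPES 25 mM, pH 7.4. Timing: 3 h uptake period with compound, 37 °C.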
GRK2 inh: inhibitors of human GRK2 displacing RNA aptamer; P25098; bead flow cytometry, FAM-aptamer displacement from GRK2; AID 488847; 330,000 compounds, 0.59% hits; inhibition of aptamer binding, % at 10 µM;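 active = inhibition of aptamer binding above 40%, roughly 3 SD of noise, on plates passing a quality check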;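 note: median bead fluorescence of bound FAM aptamer so fluorescent compounds give negative values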
Rin1-Abl PPI inh: inhibitors of human Rin1-Abl protein interaction; P00519+Q13671; TR-FRET Rin1/Abl binding, biochemical; inhibition, % at 7.35 µM; 360,000 compounds, 0.4% hits; AID 588664; in the data active = inhibition above about 5%, passing the limit was not always enough
DiI quench: DiI fluorescence quenching in cell-free counter-screen; cell-free DiI-HDL fluorescence quenching, 30 min; AC50, µM (highest dose often 35 µM); 470 compounds, 20% hits; AID 540326; shares compounds with SR-BI HDL uptake;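 active = quenching, a falling signal, with AC50 below a set limit tied to the top valid dose, actives reach about 32 µM in these data; inconclusive = no clear call, values can overlap the other calls; inactive = rising signal, and the rest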
Rin1-Abl confirm: confirmation of inhibitors of human Rin1-Abl interaction | shares compounds with Rin1-Abl PPI inh | TR-FRET Rin1-Abl binding, purified proteins | inhibition, % at 7.35 µM | 1,300 compounds, 49% hits | AID 602124
GFP quencher: counter-screen for Rin1-Abl inhibitors: GFP fluorescence quenchers; shares compounds with Rin1-Abl PPI inh; inhibitors/quenchers counterscreen; inhibition, % at 6.75 µM; 1,300 compounds, 8.5% hits;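 note: ABL1-eGFP fusion protein alone without its partner RIN1-SBP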
GFP quench dose: quenches GFP in dose response, Rin1-Abl counter-screen | shares compounds with Rin1-Abl PPI inh | GFP fluorescence interference/quenching counterscreen | IC50, µM | 230 tested, under 10 active | AID 602182; call rule not given here;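 note: ABL1-eGFP fusion protein alone without its RIN1 binding partner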
Numbers stand for hits; 0 = inactive; ? = inconclusive; - = no result shown. The list is not random: actives were taken first. Their share in the collection is about 1.9%. Cut-off read from the data, not from the text of the source, unless noted: active = inhibition above about 6.5%; inactive = the rest.

SMILES	SR-BI HDL uptake	SR-BI uptake up	GRK2 inh	Rin1-Abl PPI inh	DiI quench	others
O=C(CNC(=O)c1ccco1)OCC(=O)c1ccc(Cl)cc1Cl	0	0	0	0	-
CC1CCN(C(=O)CCC(=O)Nc2ccc([N+](=O)[O-])cc2)CC1	-	-	-	0	-
CCc1ccc(OCC(=O)Nc2ccc(N3CCN(C(=O)c4ccccc4)CC3)cc2)cc1	0	0	0	0	-
O=C(Nc1nc(NC(=O)c2ccco2)n(-c2ccccc2)n1)c1ccccc1	122	0	0	0	2µM
Cc1cc(C)c2nc(NNC(=O)c3cc(-c4cccs4)nc4ccccc34)sc2c1	0	0	0	0	-
O=C(Nc1ccc(N2CCOCC2)cc1)c1cccc(S(=O)(=O)N2CCC(Cc3ccccc3)CC2)c1	93	0	0	0	0
CC1(C(=O)Nc2cccc(NS(C)(=O)=O)c2)CCN1Cc1ccccc1OC(F)F (stereo not drawn)	-	-	-	0	-
COc1ccc(-c2nc(CN3CCN(c4ncnc5ccccc45)CC3)c(C)o2)c(OC)c1	72	0	0	0	0
FC(F)(F)Oc1ccccc1C(c1nnnn1C1CCCC1)N1CCN(C/C=C/c2ccccc2)CC1 (stereo not drawn)	-	-	-	0	-
NC(c1csc(Nc2ccccn2)n1)C1CCCCC1 (stereo not drawn)	-	-	-	0	-
CC(C)CCOCC(O)CCC(=O)NNC(=S)Nc1ccccc1 (stereo not drawn)	0	0	0	0	-
Cc1ccc(S(=O)(=O)N2CCN(C(=O)CSc3ccccn3)CC2)c(C)c1	0	0	0	8.2	-	Rin1-Abl confirm=0;GFP quencher=0
Cc1[nH]n(-c2ccccc2)c(=O)c1N=Nc1ccccc1C(=O)O	0	0	0	0	-
Cc1oc(C(C)(C)C)cc1C(=O)N1CCN(c2ncccc2C(F)(F)F)CC1	0	0	0	0	-
Cc1cccc(NC(=O)c2sc3nc(-c4ccccc4)cn3c2C)n1	0	0	0	0	-
COc1ccc(NC(=O)c2ccccc2SC)cc1OC	0	0	0	0	-
Cc1cccc(N2CCN(C(=O)COc3ccc4c(C)cc(=O)oc4c3C)CC2)c1C	?	0	0	0	0
CN(Cc1cc(Cl)cc(Cl)c1O)Cc1c(O)ccc2ccccc12	103	0	-	0	1.9µM
CC(C)(C)NC(=O)N1CCN(c2ncccc2C(F)(F)F)CC1	88	0	0	0	0
COc1ccc(OCC(O)Cn2c(Nc3cccc(C)c3)nc3c2c(=O)n(C)c(=O)n3C)cc1 (stereo not drawn)	77	0	0	0	0
CCOc1cc(C(=O)Nc2ncn[nH]2)cc(OCC)c1OCC	0	0	0	0	-
COc1cccc(OCc2cc(C(=O)N(C)CCOc3ccc(C)cc3)no2)c1	0	0	0	0	-
Cc1ccc(C)c(NC(=O)C(CC(=O)O)C2CCCO2)c1 (stereo not drawn)	77	0	0	0	0
O=C(O)/C(=C\c1ccc2ccccc2c1)c1cccc2ccccc12	0	0	0	0	-
CCOC(=O)N1CCC(NC(=O)c2ccc3c(c2)N(Cc2ccc(F)cc2)CCS3)CC1	72	0	0	0	0
SMILES	SR-BI HDL uptake	SR-BI uptake up	GRK2 inh	Rin1-Abl PPI inh	DiI quench	others
CCOC(=O)C1CCCN(S(=O)(=O)NC[C@H]2O[C@@H](n3cnc4c(N)ncnc43)[C@H](O)[C@@H]2O)C1 (stereo partly drawn)	81	0	0	0	0
CC1=C(C(=O)OCc2ccccc2)C(c2ccc(C)cc2)NC(=O)N1 (stereo not drawn)	-	-	-	0	-
CCc1sc(N2C(=O)C3C4CCC(C4=C(C)C)C3C2=O)nc1-c1ccccc1 (stereo not drawn)	84	0	0	0	0
COc1ccc(OC)c(NC(=O)CCC(=O)N(Cc2ccc(OC)c(OC)c2)c2nccs2)c1	?	0	0	0	0
CCOC(=O)c1c(C)n(-c2ccc(C)cc2)c2c(CC(C)=O)c(Br)c(OC)c(O)c12	73	0	0	0	0
COc1ccc(OC)c(NC(=O)COc2ccc3c(c2)CCC3)c1	0	0	0	0	-
CCOc1ccccc1CNCCNCC(C)O (stereo not drawn)	0	0	0	0	-
CCCNC(=O)C1(C)CCN(C(=O)c2ccc(C)c(F)c2)C1 (stereo not drawn)	-	-	-	0	-
COc1ccccc1CCc1nnc(CCC(=O)N(C)Cc2cccc3cnccc23)o1	75	0	0	0	0
COc1ccc(/C=N/NC(=O)c2cccc(NC(=O)c3ccccc3Cl)c2)cc1	0	0	0	0	-
COc1cc2c(C#CCCCO)c(-c3ccsc3)oc(=O)c2cc1OC	?	0	0	0	0
CCCCc1nnc(NC(=O)c2ccc(OCc3c(C)noc3C)cc2)s1	75	0	-	17	0	Rin1-Abl confirm=28;GFP quencher=0;GFP quench dose=0
CC(C)N(C)Cc1cn(C)nc1-c1ccc(Oc2ccccc2)cc1	0	0	0	0	-
NC(=O)c1ccccc1NC(=O)CN1CCCCCC1	0	0	0	0	-
COc1ccccc1C(CC(=O)Nc1ccccc1C)c1ccc(OC(C)C)cc1 (stereo not drawn)	?	0	0	0	0
COc1ccc([C@H]2CC(=O)C=C(c3cc(Cl)ccc3C)C2)cc1	0	0	0	0	-
O=C(c1ccsc1)N1CCCC(N2CCN(c3ccccc3F)CC2)C1 (stereo not drawn)	0	0	0	0	-
Cn1nc(-c2ccc(Cl)cc2)c2cc(C(=O)NCCCN3CCOCC3)sc21	72	0	0	0	0
C[C@@H]1COC(=O)[C@H](NC(=O)OCC2c3ccccc3-c3ccccc32)C/C=C\C[C@@H](CC(=O)N[C@H](CO)Cc2ccccc2)C(=O)N1	81	0	0	0	0
CC1(C(=O)NS(=O)(=O)c2cccc(C#N)c2)CCN1C(=O)C1(c2ccccc2)CC1 (stereo not drawn)	-	-	-	0	-
CCCCCCC(=O)Nc1nc(C)c(-c2csc(Nc3ccc(Cl)cc3)n2)s1	120	0	-	0	1.1µM
Cc1ccc(-n2nc(C)cc2NC(=O)CC#N)cc1	0	0	0	0	-
COc1ccc([C@H]2CC(=O)C=C(c3cccc4c3sc3ccccc34)C2)cc1OC	96	0	0	0	0
